Screens (PubChem)
Rows were chosen to be rich in hits. Some 11% of all compounds tested hit in one or more screens of this group.
G6PDH counter – L. mesenteroides G6PDH inhibition counter-screen; Purified L. mesenteroides G6PDH, diaphorase/resazurin coupled fluorescence, 45 min; inhibition, % at 5 µM; 0.12% of 200,000 active; AID 1020
WT yeast gro inh – growth inhibition of WT yeast, mitochondrial fusion screen | mitochondrial fusion phenotypic screen, WT strain | inhibition, % at 10 µM | 2.1% of 190,000 active; in the data active = inhibition above about 58%; tested in S. cerevisiae
Diaphorase act – activates diaphorase or chemically reduces, flagging diaphorase assay artifacts | activation factor at 20 µM | Diaphorase/resazurin coupled assay, resorufin fluorescence, 16 min; stronger effect = higher value; 1 = vehicle wells, 0 = NADH-free wells | 0.005% of 190,000 active;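 active = diaphorase activity raised at least twofold by the compound at 20 µM; inactive = activation factor below 2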
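Material: bacterial diaphorase enzyme (C. kluyveri); amount: enzyme 0.07 U/mL final; reagent: NADH substrate 0.114 mM plus resazurin dye 0.1 mM, final; doses: single compound dose of 20 µM, 1% DMSO final; timing: 16 min enzyme reaction, ambient temperature; measured by: fluorescence of resorufin, 544 nm excitation, 590 nm emission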
Diaphorase inh – diaphorase inhibition or chemical oxidation counter-screen. diaphorase resazurin-to-resorufin fluorescence, NADH, 16 min; bacterial (C. kluyveri) enzyme, not human. AID 1217. 0.69% of 190,000 active. inhibition, % at 20 µM;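 active = primary screen inhibition at 20 µM above a set limit, cut at about 50% in these data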;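 note: plate controls were DMSO with full reaction for no effect and wells lacking NADH for full effect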
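Test system: bacterial diaphorase enzyme (C. kluyveri); Quantity: 0.14 U/mL diaphorase, enzyme working solution; Times: reaction incubation of 16 min at room temperature; Measured by: fluorescence of resorufin formed from resazurin, Ex 544/Em 590 nm; Benchmarks: positive control minus NADH, DMSO neutral control.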
Lmaj promast – inhibitors of Leishmania major promastigote growth; Leishmania major promastigotes, resazurin fluorescence viability; inhibition, % at 10 µM; 9% of 200,000 active;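 note: promastigotes grown with compound for 44 hours at 28 °C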
* hit, by the source's call. Cut-off read from the data, not from the text of the source, unless noted: active = inhibition above about 50%; inactive = the rest.

SMILES | G6PDH counter | WT yeast gro inh | Diaphorase act | Diaphorase inh | Lmaj promast
O=[N+]([O-])c1cc2c(cc1/C=N/n1c(-c3ccccc3)n[nH]c1=S)OCO2 | -3 | -3 | 0.4 | 55* | 53*
CC(Sc1ncnc2ccccc12)C(=O)Nc1ccc2c(c1)OCO2 (centres undefined) | 2 | 38 | 0.9 | 9 | 80*
COc1ccc(-c2nnnn2CCc2ccccc2)cc1 | -9 | 8 | 0.8 | 16 | -5
O=C(NC(=S)Nc1ccc(S(=O)(=O)Nc2ncccn2)cc1)c1ccc(Br)cc1 | 8 | -17 | 0.8 | 17 | -8
COc1cccc(-n2c(SCC(=O)Nc3sc4c(c3C(N)=O)CCC4)nc3ccccc3c2=O)c1 | 1 | 20 | 0.8 | 22 | 52*
CSc1nn(CCc2ccncc2)c(=S)s1 | 4 | -5 | 1.1 | -7 | 56*
O=C(CN(Cc1ccc(F)cc1)S(=O)(=O)c1ccc(S(=O)(=O)N2CCOCC2)cc1)Nc1ccccc1 | 7 | 8 | 1 | 0 | -7
O=C(NCc1ccccc1Cl)c1ccc(S(=O)(=O)Nc2cccc(C(F)(F)F)c2)cc1 | 15 | -27 | 0.8 | 24 | 61*
CSc1nc2n(n1)C(c1ccccn1)C1=C(CC(C)(C)CC1=O)N2 (centres undefined) | 3 | 1 | 1 | 3 | -2
COc1cc(/C=N/NC(=O)CCN2CCN(c3ccccc3)CC2)cc(OC)c1OC | -2 | -3 | 0.9 | 7 | -4
CCCC(=O)NC(c1ccc2c(c1)OCO2)c1cc(Cl)c2cccnc2c1O (centres undefined) | 18 | -26 | 0.8 | 16 | 99*
COc1ccc(OC)c(NC(=O)CCN2CCCC(C)C2)c1 (centres undefined) | -1 | -14 | 0.8 | 16 | 2
O=C(CSc1nnc(-c2ccc(S(=O)(=O)N3CCCC3)cc2)o1)NCc1ccccc1 | 4 | 5 | 1.1 | -5 | 99*
O=C1S/C(=C\c2ccc(O)c([N+](=O)[O-])c2)C(=O)N1Cc1cccc([N+](=O)[O-])c1 | 9 | 86* | 0.6 | 39 | -9
Cc1nc2ccc(NC(=O)c3nn(CC(C)C)c(=O)c4ccccc34)cc2s1 | -25 | 64* | 0.8 | 19 | 5
O=[N+]([O-])c1ccc(NCCNS(=O)(=O)c2ccccc2)c(C(F)(F)F)c1 | 11 | -1 | 1 | 4 | 79*
COc1cc(C#N)c(N=C(SCC#N)N2CCOCC2)cc1OC | 2 | -6 | 0.8 | 17 | -3
Cc1ccc2c(c1)CCCN2C(=O)c1ccoc1C | 5 | -3 | 0.9 | 7 | -5
CCOc1ccc(-n2c(SCC(=O)Nc3cc(OC)c([N+](=O)[O-])cc3C)nc3ccccc32)cc1 | -1 | -9 | 0.9 | 12 | 98*
CCOC(=O)C(NC(=O)NCc1cccc(C(F)(F)F)c1)(OCC)C(F)(F)F (centres undefined) | 0 | -5 | 0.9 | 5 | 1
COc1cccc(C=Nc2ccccc2C(=O)Nc2ccccc2)c1O | -3 | -17 | 1 | 2 | 52*
CCCCNC(=S)N(C)/N=C/c1ccc(F)cc1 | 20 | 44 | 0.9 | 10 | -6
CCn1c(CN2CCN(c3ccc(Cl)cc3)CC2)nc2ccccc21 | 8 | 60* | 0.9 | 13 | 17
O=C(NCc1ccccc1)Nc1cccn(Cc2ccccc2)c1=O | -6 | 9 | 0.9 | 7 | 9
Cc1nn(C)c(C(=O)NCc2ccc(Cl)cc2)c1Cl | 10 | -10 | 0.9 | 9 | -3
SMILES | G6PDH counter | WT yeast gro inh | Diaphorase act | Diaphorase inh | Lmaj promast
CCOC(=O)c1nn(-c2ccc(F)cc2)c(=O)c2c(N)scc12 | 51* | 3 | 0.7 | 32 | 11
CC(C)(CNC(=O)/C=C/c1ccc(F)cc1)CNC(=O)/C=C/c1ccc(F)cc1 | -21 | 14 | 0.9 | 14 | 13
CC1CCN(CCCOc2ccc(Br)cc2Cl)CC1 | -1 | 45 | 1 | 5 | 89*
Clc1ccc(CN2CCN(/N=C/c3ccco3)CC2)cc1 | 4 | -2 | 0.9 | 12 | -1
C/C(=N\NC(=O)CCCOc1ccc(Cl)cc1C)c1ccc(C)o1 | 7 | 0 | 0.9 | 12 | 1
COc1cc(/C=N/OCC(=O)Nc2cc(C)on2)ccc1OCc1ccccc1 | -4 | 5 | 0.9 | 7 | 64*
CCN(CC)c1ccc(/C=C(/C#N)c2nc3ccccc3[nH]2)c(OC(C)C)c1 | 10 | 5 | 0.9 | 12 | 98*
